Tests used:
[1] = biological target: Potassium channel subfamily K member 9 (Homo sapiens) (UniProt Q9NPC2); experiment: Agonist activity at TASK3 (unknown origin) expressed in HEK293 cells assessed as increase in K+ current at 10 uM measured at +60 mV by whole-cell patch clamp method relative to control; type: cell-based
[2] = biological target: T1, Potassium channel subfamily K member 4 (Homo sapiens) (UniProt Q9NYG8); experiment: Agonist activity at TRAAK (unknown origin) expressed in HEK293 cells assessed as increase in K+ current at 10 uM measured at +60 mV by whole-cell patch clamp method relative to control; type: cell-based
T1 sequence (whole entry): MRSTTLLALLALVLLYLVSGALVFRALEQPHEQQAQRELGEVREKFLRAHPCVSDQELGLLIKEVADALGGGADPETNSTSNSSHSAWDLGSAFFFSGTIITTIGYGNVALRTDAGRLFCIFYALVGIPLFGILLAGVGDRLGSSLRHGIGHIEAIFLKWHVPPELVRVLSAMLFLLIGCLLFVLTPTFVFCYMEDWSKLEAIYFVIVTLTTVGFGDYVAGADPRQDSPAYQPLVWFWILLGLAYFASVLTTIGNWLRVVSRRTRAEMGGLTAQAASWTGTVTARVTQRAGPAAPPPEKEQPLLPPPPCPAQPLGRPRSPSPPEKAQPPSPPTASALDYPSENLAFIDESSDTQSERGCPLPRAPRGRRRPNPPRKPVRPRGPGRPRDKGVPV

[3] = biological target: T2, Potassium channel subfamily K member 2 (Homo sapiens) (UniProt O95069); experiment: Agonist activity at human TREK1 expressed in HEK293 cells assessed as increase in K+ current at 10 uM measured at +60 mV by whole-cell patch clamp method relative to control; type: cell-based
T2 sequence (whole entry): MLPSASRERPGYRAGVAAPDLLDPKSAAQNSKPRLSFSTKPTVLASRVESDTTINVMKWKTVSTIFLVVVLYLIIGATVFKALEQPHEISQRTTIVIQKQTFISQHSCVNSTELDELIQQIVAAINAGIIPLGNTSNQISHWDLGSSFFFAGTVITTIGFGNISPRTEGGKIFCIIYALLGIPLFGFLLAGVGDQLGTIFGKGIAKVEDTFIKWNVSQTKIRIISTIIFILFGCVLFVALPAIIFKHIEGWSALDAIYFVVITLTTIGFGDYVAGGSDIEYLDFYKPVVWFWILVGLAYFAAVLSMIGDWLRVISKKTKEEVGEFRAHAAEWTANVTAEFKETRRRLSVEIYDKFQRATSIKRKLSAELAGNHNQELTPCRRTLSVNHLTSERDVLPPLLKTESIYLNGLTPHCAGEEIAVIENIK
How it was run: (§1)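 Human TREK-1 (kcnk2) in pIRES2-eGFP was stably expressed in HEK-293 cells under G418 selection, and cells were used 4–48 h after plating. Bath (mM): 140 NaCl, 10 TEA-Cl, 5 KCl, 3 MgCl2, 1 CaCl2, 10 HEPES, pH 7.4. Pipette (mM): 155 KCl, 3 MgCl2, 5 EGTA, 10 HEPES, pH 7.2. Holding was −80 mV, with a step to −100 mV then a 400 ms ramp to +60 mV every 5 s. Read-out was the ratio Imax/I0 taken from I/V curves. Stocks were 20 mM in DMSO.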

Mus musculus [4] = experiment: Antinociceptive activity in CD1 mouse assessed as inhibition of acetic acid-induced writhes at 10 mg/kg, sc pretreated for 15 mins followed by acetic acid challenge measured within 20 mins relative to control; type: functional
How it was run: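 Male CD1 mice (20-25 g), n=8 per group, dosed at 10 mg/kg s.c. or with vehicle (5% Tween 80 in 0.9% saline). Dosing was 15 min before i.p. 0.6% acetic acid (10 mL/kg). Abdominal writhes were counted for 20 min. Effect = (mean control writhes − mean test writhes)/mean control writhes ×100.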

Mus musculus [5] = experiment: Antinociceptive activity in CD1 mouse assessed as increase in thermal-stimulus induced paw withdrawal latency at 60 mg/kg, sc measured after 30 mins by hot plate method relative to control; type: functional
How it was run: (§2)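 Male CD1 mice (20-25 g), n=8 per group, given 60 mg/kg s.c. After 5 min acclimatization on a plate at room temperature, mice were placed on a 52 °C hotplate. Latency to forepaw or hindpaw licking or hindpaw flicking was recorded, with a 30 s cut-off. Latency was taken after two consecutive stable baselines, then 30 and 45 min post-dose. Effect = (postdrug − predrug latency)/predrug latency ×100.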

Mus musculus [6] = experiment: Antinociceptive activity in CD1 mouse assessed as increase in thermal-stimulus induced paw withdrawal latency at 60 mg/kg, sc measured after 45 mins by hot plate method relative to control; type: functional; how it was run: as §2
Mus musculus [7] = experiment: Antinociceptive activity in wild-type C57Bl/6J mouse assessed as increase in thermal-stimulus induced paw withdrawal latency at 60 mg/kg, sc measured after 30 mins by hot plate method relative to control; type: functional
How it was run: (§3)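 TREK-1−/− and wild-type C57Bl/6J littermates came from heterozygous crosses, n=7. Dose was 60 mg/kg s.c. The 52 °C hotplate measured paw-lick latency, 30 s cut-off, with baseline from two stable pre-dose latencies.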

Mus musculus [8] = experiment: Antinociceptive activity in wild-type C57Bl/6J mouse assessed as increase in thermal-stimulus induced paw withdrawal latency at 60 mg/kg, sc measured after 45 mins by hot plate method relative to control; type: functional; how it was run: as §3
Mus musculus [9] = experiment: Antinociceptive activity in TREK1 deficient C57Bl/6J mouse assessed as increase in thermal-stimulus induced paw withdrawal latency at 60 mg/kg, sc measured after 30 mins by hot plate method relative to control; type: functional; how it was run: as §3
Mus musculus [10] = experiment: Antinociceptive activity in TREK1 deficient C57Bl/6J mouse assessed as increase in thermal-stimulus induced paw withdrawal latency at 60 mg/kg, sc measured after 45 mins by hot plate method relative to control; type: functional; how it was run: as §3
Mus musculus [11] = experiment: In vivo activation of TREK1 in C57Bl/6J mouse assessed as increase in thermal-stimulus induced paw withdrawal latency at 60 mg/kg, sc measured after 30 mins by hot plate method relative to control; type: functional; how it was run: as §3
Mus musculus [12] = experiment: In vivo activation of TREK1 in C57Bl/6J mouse assessed as increase in thermal-stimulus induced paw withdrawal latency at 60 mg/kg, sc measured after 45 mins by hot plate method relative to control; type: functional; how it was run: as §3
[13] = biological target: T3, Potassium channel subfamily K member 10 (Homo sapiens) (UniProt P57789); experiment: Agonist activity at TREK-2 (unknown origin) expressed in HEK293 cells assessed as increase in K+ current at 10 uM measured at +60 mV by whole-cell patch clamp method relative to control; type: cell-based
T3 sequence (whole entry): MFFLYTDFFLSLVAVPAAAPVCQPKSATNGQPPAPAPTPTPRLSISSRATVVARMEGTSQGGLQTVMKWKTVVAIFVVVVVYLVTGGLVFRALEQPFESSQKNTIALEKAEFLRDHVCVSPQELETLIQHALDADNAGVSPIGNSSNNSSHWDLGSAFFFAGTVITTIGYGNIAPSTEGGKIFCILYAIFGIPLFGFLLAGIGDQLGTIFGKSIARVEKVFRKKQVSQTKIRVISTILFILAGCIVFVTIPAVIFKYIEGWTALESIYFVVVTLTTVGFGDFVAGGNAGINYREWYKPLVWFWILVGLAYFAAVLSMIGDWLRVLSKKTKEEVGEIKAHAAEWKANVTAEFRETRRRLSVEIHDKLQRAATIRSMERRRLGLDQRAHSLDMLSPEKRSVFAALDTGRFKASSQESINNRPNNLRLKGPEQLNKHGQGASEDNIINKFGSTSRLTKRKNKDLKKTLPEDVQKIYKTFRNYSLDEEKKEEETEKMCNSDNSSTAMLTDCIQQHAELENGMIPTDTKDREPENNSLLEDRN

Mus musculus [14] = experiment: Antinociceptive activity in CD1 mouse assessed as increase in thermal-stimulus induced paw withdrawal latency at 3 mg/kg, sc measured after 30 mins by hot plate method relative to control; type: functional
How it was run: (§4)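 Male CD1 mice (20–25 g), groups of 8, scored blind. After 5 min on a room-temperature plate, mice are placed on a 52 °C hotplate. Latency is the time to licking of fore- or hindpaws or flicking of hindpaws, with a 30 s cut-off. Two consecutive stable baseline latencies are taken, then latency is read 30 and 45 min after s.c. injection. % effect = (post − pre)/pre × 100.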

Mus musculus [15] = experiment: Antinociceptive activity in CD1 mouse assessed as increase in thermal-stimulus induced paw withdrawal latency at 3 mg/kg, sc measured after 45 mins by hot plate method relative to control; type: functional; how it was run: as §4
[16] = biological target: T4, Potassium channel subfamily K member 2 (Bos taurus) (UniProt Q8HY88); experiment: Agonist activity at TREK1 in bovine AZF cells assessed as increase in K+ current at 40 uM by whole-cell patch clamp method relative to control; type: cell-based
T4 sequence (whole entry): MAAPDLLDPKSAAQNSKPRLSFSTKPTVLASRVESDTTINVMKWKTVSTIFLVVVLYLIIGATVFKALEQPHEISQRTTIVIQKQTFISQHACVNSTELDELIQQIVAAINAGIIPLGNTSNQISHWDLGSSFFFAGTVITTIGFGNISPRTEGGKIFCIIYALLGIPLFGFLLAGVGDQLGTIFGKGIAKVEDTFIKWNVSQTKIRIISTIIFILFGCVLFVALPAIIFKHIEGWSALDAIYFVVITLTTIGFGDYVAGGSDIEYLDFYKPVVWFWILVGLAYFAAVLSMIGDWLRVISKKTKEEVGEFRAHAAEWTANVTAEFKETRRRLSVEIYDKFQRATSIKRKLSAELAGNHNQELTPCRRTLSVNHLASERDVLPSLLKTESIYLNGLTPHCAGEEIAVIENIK

[17] = Half life in rat liver microsomes at 40 mM in presence of NADPH-cofactor by HPLC analysis; type: ADME, microsome
[18] = biological target: T2, Potassium channel subfamily K member 2 (Homo sapiens); experiment: Agonist activity at human TREK1 expressed in HEK293 cells assessed as increase in K+ current at 100 uM measured at +60 mV by whole-cell patch clamp method relative to control; type: cell-based; how it was run: as §1
[19] = biological target: T2, Potassium channel subfamily K member 2 (Homo sapiens); experiment: Agonist activity at human TREK1 expressed in xenopus oocytes assessed as increase in K+ current at 20 uM measured at 0 mV by double microelectrode method relative to control; type: cell-based
Liver = experiment: Drug metabolism in rat liver microsomes assessed as (E)-2-Cyano-3-(3,4-dihydroxyphenyl)acrylic acid formation at 40 mM in presence of NADPH-cofactor measured after 24 hrs by HPLC analysis; type: ADME, microsome; details: 40000 µM
How it was run: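 Incubation mix: rat liver microsomes (20 mg/mL stock), phosphate buffer pH 7.4 and NADPH (40 mM stock). Drug was added from a 40 mM DMSO stock. Samples were vortexed and incubated at 37 °C with stirring.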

[20] = biological target: Potassium channel subfamily K member 9 (Homo sapiens) (UniProt Q9NPC2); experiment: Agonist activity at TASK3 (unknown origin) expressed in HEK293 cells assessed as increase in K+ current at 20 uM measured at +60 mV by whole-cell patch clamp method relative to control; type: cell-based
[21] = biological target: T1, Potassium channel subfamily K member 4 (Homo sapiens); experiment: Agonist activity at TRAAK (unknown origin) expressed in HEK293 cells assessed as increase in K+ current at 20 uM measured at +60 mV by whole-cell patch clamp method relative to control; type: cell-based
[22] = biological target: T2, Potassium channel subfamily K member 2 (Homo sapiens); experiment: Agonist activity at human TREK1 expressed in HEK293 cells assessed as increase in K+ current at 20 uM measured at +60 mV by whole-cell patch clamp method relative to control; type: cell-based; how it was run: as §1
[23] = biological target: T3, Potassium channel subfamily K member 10 (Homo sapiens); experiment: Agonist activity at TREK-2 (unknown origin) expressed in HEK293 cells assessed as increase in K+ current at 20 uM measured at +60 mV by whole-cell patch clamp method relative to control; type: cell-based

Chain of Potassium channel subfamily K member 9 (Homo sapiens) (Q9NPC2 whole entry): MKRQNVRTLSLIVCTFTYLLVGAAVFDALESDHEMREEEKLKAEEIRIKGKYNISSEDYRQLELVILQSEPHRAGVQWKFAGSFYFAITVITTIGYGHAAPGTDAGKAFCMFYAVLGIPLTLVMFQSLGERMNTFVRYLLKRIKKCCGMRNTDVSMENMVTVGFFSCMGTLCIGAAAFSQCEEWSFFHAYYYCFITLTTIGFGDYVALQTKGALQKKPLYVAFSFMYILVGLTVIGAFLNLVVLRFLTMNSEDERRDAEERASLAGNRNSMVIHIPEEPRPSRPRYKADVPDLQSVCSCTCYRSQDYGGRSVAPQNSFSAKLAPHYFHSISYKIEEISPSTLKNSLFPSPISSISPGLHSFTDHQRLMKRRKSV

| SMILES | inhibition in vivo at 10 mg/kg (Mus musculus [4]) | Activity (Mus musculus [5]) | Activity (Mus musculus [6]) | Activity (Mus musculus [7]) | Activity (Mus musculus [8]) | Activity (Mus musculus [9]) | Activity (Mus musculus [10]) | Activity (Mus musculus [11]) | Activity (Mus musculus [12]) | further results |
| --- | --- | --- | --- | --- | --- | --- | --- | --- | --- | --- |
| N#C/C(=C\c1cc2ccccc2[nH]1)C(=O)Nc1ccccc1 | 52% | 49.5% | 49.5% | 27.9% | 39.2% | 18.7% | 51.2% | 33% | 0% | fold change (FC) [1]: 1.2; fold change (FC) [2]: 0.9; fold change (FC) [3]: 2.16 to 2.2; fold change (FC) [13]: 1.6 |
| CN1CC[C@]23c4c5ccc(O)c4O[C@H]2[C@@H](O)C=C[C@H]3[C@H]1C5 [MORPHINE] | – | – | – | 98.6% | 124.5% | 86.7% | 94.6% | 12.6% | 24.3% | Activity (Mus musculus [14]): 185%; Activity (Mus musculus [15]): 159.7% |
| O=C(O)/C=C/c1ccc(O)c(O)c1 | – | – | – | – | – | – | – | – | – | fold change (FC) [16]: 1 |
| N#C/C(=C\c1cc2ccccc2[nH]1)C(=O)OC1CCCCC1 | 83.6% | 65.7% | 52.6% | – | – | – | – | – | – | fold change (FC) [3]: 1.98; half-life [17]: 25 to 45 min |
| CCOC(=O)/C(C#N)=C/c1ccc(O)c(O)c1 | 57.8% | 34.6% | 21.8% | – | – | – | – | – | – | fold change (FC) [18]: 1.54; fold change (FC) [16]: 1; fold change (FC) [19]: 2.76; half-life [17]: < 4 min; Drug metabolism (Liver): Metabolite_Detected |
| N#C/C(=C\c1ccoc1)C(=O)Nc1ccccc1 | 48% | 107.7% | 148.6% | 24.8% | 22.1% | 29.2% | 35.1% | 0% | 0% | fold change (FC) [20]: 0.5; fold change (FC) [21]: 1; fold change (FC) [22]: 4.64; fold change (FC) [23]: 3 |
| CCOC(=O)/C(C#N)=C/c1cccc2ccccc12 | 44.7% | 93.2% | 67.5% | 17.4% | 31.1% | 18% | 34.4% | 0% | 0% | fold change (FC) [18]: 1.59 |
